Measurements published in ChEMBL document CHEMBL4765333, “Novel NO-releasing scopoletin derivatives induce cell death via mitochondrial apoptosis pathway and cell cycle arrest” (Eur J Med Chem, 2020).
Activity calls are given as the source filed them. The rule behind the calls is not given here.

Assays:
MCF7 = assay: Antiproliferative activity against human MCF7 cells assessed as inhibition of cell growth rate at 10 uM measured after 48 hrs by MTT assay; type: functional
Summary of the method: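 MCF-7 cells in DMEM with 10% FBS exposed to a single 10 µM concentration for 48 h. Read-out by MTT (0.5 mg/ml, 4 h, DMSO dissolution, A570). Inhibition rate given versus untreated control as mean ± SD, n = 3.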

MDA-MB-231 [1] = assay: Antiproliferative activity in human MDA-MB-231 cells assessed as inhibition of cell viability at 1.5 to 3 uM pretreated with 20 uM apoptosis inhibitor, Z-VAD-FMK followed by addition of compound and measured after 48 hrs by MTT assay; type: functional, cell-based; conditions: dose 1.5-3 µM
Summary of the method: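 MDA-MB-231 cells pretreated 1 h with necrostatin-1 (10 µM) or Z-VAD-FMK (20 µM), then exposed to compound at 1.5, 2 and 3 µM for another 48 h. Inhibition rates by MTT; inhibitors alone also tested 48 h for viability. Mean ± SD, n = 3.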

MDA-MB-231 [2] = assay: Induction of apoptosis in human MDA-MB-231 cells after 24 hrs by Hoechst33342 staining based fluorescence inverted microscopic analysis; type: functional, cell-based; conditions: dose 0.5-1.5 µM
Summary of the method: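 MDA-MB-231 cells (5×10^4/well) attached 24 h, then treated 24 h with 0.5, 1 or 1.5 µM (DMSO vehicle control). Stained with Hoechst 33342 at 10 µg/ml for 5 min at 37°C in the dark, washed with PBS, and examined by inverted fluorescence microscopy for apoptotic nuclear morphology.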

MDA-MB-231 [3] = assay: Induction of apoptosis in human MDA-MB-231 cells assessed as necrotic cell at 1 uM after 24 hrs by Annexin V/propidium iodide staining based flow cytometric analysis (reference value: 0.019%); type: functional
Summary of the method: (§1)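 MDA-MB-231 cells (2×10^5/well) attached 24 h, then treated 24 h with 1, 1.5, 2 or 3 µM, DMSO as control. Cells harvested, PBS-washed, resuspended in binding buffer, stained with Annexin V and PI for 30 min at 37°C in the dark, and analysed by flow cytometry for quadrant percentages; three experiments.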

MDA-MB-231 [4] = assay: Induction of apoptosis in human MDA-MB-231 cells assessed as late apoptotic cells at 1 uM after 24 hrs by Annexin V/propidium iodide based flow cytometric analysis (reference value: 0.038%); type: functional; summary of the method: as §1
MDA-MB-231 [5] = assay: Induction of apoptosis in human MDA-MB-231 cells assessed as early apoptotic cells at 1 uM after 24 hrs by Annexin V/propidium iodide based flow cytometric analysis (reference value: 0.94%); type: functional; summary of the method: as §1
MDA-MB-231 [6] = assay: Induction of apoptosis in human MDA-MB-231 cells assessed as necrotic cells at 1.5 uM after 24 hrs by Annexin V/propidium iodide based flow cytometric analysis (reference value: 0.019%); type: functional; summary of the method: as §1
MDA-MB-231 [7] = assay: Induction of apoptosis in human MDA-MB-231 cells assessed as necrotic cells at 2 uM after 24 hrs by Annexin V/propidium iodide based flow cytometric analysis (reference value: 0.019%); type: functional; summary of the method: as §1
MDA-MB-231 [8] = assay: Induction of apoptosis in human MDA-MB-231 cells assessed as late apoptotic cells at 2 uM after 24 hrs by Annexin V/propidium iodide based flow cytometric analysis (reference value: 0.038%); type: functional; summary of the method: as §1
MDA-MB-231 [9] = assay: Induction of apoptosis in human MDA-MB-231 cells assessed as viable cells at 2 uM after 24 hrs by Annexin V/propidium iodide based flow cytometric analysis (reference value: 99%); type: functional; conditions: read-out: Activity; summary of the method: as §1
MDA-MB-231 [10] = assay: Induction of apoptosis in human MDA-MB-231 cells assessed as early apoptotic cells at 2 uM after 24 hrs by Annexin V/propidium iodide based flow cytometric analysis (reference value: 0.94%); type: functional; summary of the method: as §1
MDA-MB-231 [11] = assay: Induction of mitochondrial membrane potential depolarization in human MDA-MB-231 cells assessed as proportion of cells with hyperpolarized MMP at 2 uM incubated for 18 hrs by JC-1 staining based flow cytometry (reference value: 98.4%); type: functional
MDA-MB-231 [12] = assay: Induction of reactive oxygen species production in human MDA-MB-231 cells at 2 uM preincubated with ROS scavenger, NAC for 2 hrs followed by incubation with compound for 24 hrs by DCFH-DA staining based flow cytometry analysis relative to control; type: functional
Summary of the method: (§2)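 MDA-MB-231 seeded at 2×10^5 cells/well, grown 24 h, pretreated with NAC (2.5 mM) for 2 h, then given 2 µM compound for 24 h. Cells loaded with DCFH-DA 30 min at 37°C in the dark, washed in PBS, resuspended in serum-free medium and read by flow cytometry; three independent experiments.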

MDA-MB-231 [13] = assay: Induction of apoptosis in human MDA-MB-231 cells assessed as downregulation of Bcl-2 expression at 1.5 to 6 uM measured after 8 hrs by Western blot analysis; type: functional, cell-based; conditions: dose 1.5-6 µM
Summary of the method: (§3)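 MDA-MB-231 cells (8×10^5 per 60 mm dish) attached 24 h, then exposed 8 h to 1.5, 3 or 6 µM, DMSO as control. Lysates quantified by BCA; 30 µg protein run on 4–20% SDS-PAGE, transferred to PVDF, probed for Bcl-2, Bax, Bad, cleaved caspase-9, cleaved caspase-3 and PARP, with ECL detection. Densitometric relative levels; three experiments.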

MDA-MB-231 [14] = assay: Induction of apoptosis in human MDA-MB-231 cells assessed as increase in cleaved caspase-3 protein expression incubated for 8 hrs by Western blot analysis; type: functional, cell-based; conditions: dose 1.5-6 µM; summary of the method: as §3
MDA-MB-231 [15] = assay: Induction of apoptosis in human MDA-MB-231 cells assessed as increase in cleaved caspase-9 protein expression incubated for 8 hrs by Western blot analysis; type: functional, cell-based; conditions: dose 1.5-6 µM; summary of the method: as §3
MDA-MB-231 [16] = assay: Induction of apoptosis in human MDA-MB-231 cells assessed as increase in cleaved PARP protein expression incubated for 8 hrs by Western blot analysis; type: functional, cell-based; conditions: dose 1.5-6 µM; summary of the method: as §3
MDA-MB-231 [17] = assay: Induction of cell cycle arrest in human MDA-MB-231 cells assessed as accumulation at G2/M phase at 1.5 uM measured after 24 hrs by propidium iodide staining based flow cytometric method (reference value: 18.55%); type: functional
[18] = Prodrug release in human MDA-MB-231 cells assessed as increase in intracellular NO level at 25 uM measured after 2.5 hrs by total nitric oxide assay; type: ADME, cell-based; conditions: mda-mb-23, 2.5 h
Summary of the method: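 MDA-MB-231 (2×10^5 cells/well) cultured 24 h, then treated 2.5 h with compound at 25 µM or DMSO. Cells harvested, lysed in nitric oxide assay buffer 1 h on ice; lysate NO quantified with a total nitric oxide assay kit. Mean ± SD, n = 3.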

[19] = Induction of intracellular reactive oxygen species generation in human MDA-MB-231 cells assessed as proportion of FL1-H positive cells at 1 uM measured after 24 hrs by DCFH-DA staining based flow cytometry analysis (reference value: 47.8%); type: functional, MDA-MB-23
[20] = Induction of intracellular reactive oxygen species generation in human MDA-MB-231 cells assessed as proportion of FL1-H positive cells at 1.5 uM measured after 24 hrs by DCFH-DA staining based flow cytometry analysis (reference value: 47.8%); type: functional, MDA-MB-23
[21] = (§4) Induction of intracellular reactive oxygen species generation in human MDA-MB-231 cells assessed as proportion of FL1-H positive cells at 2 uM measured after 24 hrs by DCFH-DA staining based flow cytometry analysis (reference value: 47.8%); type: functional, MDA-MB-23
[22] = as §4, with “uM pretreated with ROS scavenger, NAC for 2 hrs prior to incubation with compound and” for “uM”; type: functional, MDA-MB-23; summary of the method: as §2

With `COc1cc2cc(N)c(=O)oc2cc1OCCCOc1no[n+]([O-])c1S(=O)(=O)c1ccccc1` the inhibition at 10 µM (MCF7) was 91.5%, the Activity (MDA-MB-231 [1]) was “inactive” and the Activity (MDA-MB-231 [2]) was “Dose-dependent effect”. The Activity (MDA-MB-231 [3]) was 0.21%, the Activity (MDA-MB-231 [4]) was 8.17% and the Activity (MDA-MB-231 [5]) was 3.75%. The Activity (MDA-MB-231 [6]) was 0.31%, the Activity (MDA-MB-231 [7]) was 0.2% and the Activity (MDA-MB-231 [8]) was 15.8%. For the same compound, the viability at 2 µM (MDA-MB-231 [9]) was 71.1%, the Activity (MDA-MB-231 [10]) was 12.9% and the Activity (MDA-MB-231 [11]) was 67.8%. The “fold change (FC)” value (MDA-MB-231 [12]) was 1.09, the Activity (MDA-MB-231 [13]) was “Active” and the Activity (MDA-MB-231 [14]) was “Dose-dependent effect”. For the same compound, the Activity (MDA-MB-231 [15]) was “Dose-dependent effect”, the Activity (MDA-MB-231 [16]) was “Dose-dependent effect” and the Activity (MDA-MB-231 [17]) was 30.11%. The Drug metabolism [18] was “Metabolite_Detected”, the Activity [19] was 65% and the Activity [20] was 82.7%. For the same compound, the Activity [21] was 88.8% and the Activity [22] was 51%.
